Assay results gathered from unrelated publications.
Lines come from different studies, so protocols differ.
Read-out: cell growth or viability

For `COCCCOc1ccnc(COc2ccc(NC(=O)Nc3ccc(F)cc3)cc2)c1C`, the IC50 was over 100 µM (L02; MTT; 72 h).
The IC50 of `CO[C@H]1/C=C\C=C(/C)C(=O)NC2=C(C)C(=O)C(NCCN(C)C)=C(C[C@@H](C)C[C@H](OC)[C@H](O)[C@@H](C)/C=C(\C)[C@@H]1OC(N)=O)C2=O` is reported as over 20 µM (ARPE-19; MTT).
`COc1cc2nccc(Oc3ccc(NC(=O)C4(C(=O)Nc5ccc(F)cc5)CC4)cc3)c2cc1OC` has an IC50 of over 9 µM (OCI-AML-3; trypan blue; 72 h).
For `Cc1cc(Oc2ccc(NC(=O)c3sc(-c4ccncc4)nc3C)cc2F)c2nncn2n1`, the IC50 was over 50 µM (L02; MTT).
For `c1cnc2c(c1)ccc1cccnc12`, the IC50 was over 50 µM (L02; MTT; 48 h).
The IC50 of `Cc1c(OCC(F)(F)F)ccnc1COc1ccc(NC(=O)Nc2ccc(F)cc2)cc1` is reported as over 100 µM (L02; MTT; 72 h).
For `CO[C@H]1/C=C\C=C(/C)C(=O)NC2=CC(=O)C(NCCN(C)C)=C(C[C@@H](C)C[C@H](OC)[C@H](O)[C@@H](C)/C=C(\C)[C@@H]1OC(N)=O)C2=O`, the IC50 was 0.15 µM (ARPE-19; MTT).
The IC50 of `Cc1ccc(S(=O)(=O)N(C)CC(=O)N(Cc2ccc(C3CCCCC3)cc2)c2ccc(C(=O)O)c(O)c2)cc1` is reported as 35.9 µM (OCI-AML2).
`COCCCOc1ccnc(COc2ccc(NC(=O)Nc3ccc(OC)cc3)cc2)c1C` has an IC50 of over 100 µM (L02; MTT; 72 h).
`COc1cc2c(Oc3ccc(NC(=O)C4(C(=O)Nc5ccc(F)cc5)CC4)cc3F)ccnc2cc1OCCCN1CCOCC1` has an IC50 of over 50 µM (L02; MTT).
For `Cc1c(OCC(F)(F)F)ccnc1COc1ccc(NC(=O)Nc2ccc(Cl)cc2)cc1`, the IC50 was over 100 µM (L02; MTT; 72 h).
The IC50 of `CCn1c(=O)c(-c2ccc(-c3cncs3)cc2Cl)cc2cnc(Nc3ccc(N4CCN(C)CC4)cc3)nc21` is reported as 14.1 µM (PANC-1; MTT; 24 h).
For `Cc1cc(Oc2ccc(NC(=O)c3cnn(-c4ccc(Cl)cc4)c3C(F)(F)F)cc2F)n2ncnc2n1`, the IC50 was over 50 µM (L02; MTT).
`COc1cccc2c1C(=O)c1c(O)c3c(c(O)c1C2=O)C[C@@](O)(C(=O)CO)C[C@@H]3O[C@H]1C[C@H](N)[C@H](O)[C@H](C)O1` has an IC50 of over 10 µg/mL (CCD-986Sk; MTT; 48 h).
The IC50 of `CCN1CCN(c2ccc(Nc3cc(N(C)C(=O)Nc4c(Cl)c(OC)cc(OC)c4Cl)ncn3)cc2)CC1` is reported as over 1 µM (Li-7; ATP luminescence; 96 h).
`O=C(N/N=C/c1c(O)ccc2ccccc12)c1cc(-c2ccc3ccccc3c2)n[nH]1` gave an IC50 of 9.7 µM (WM-115; MTS; 24 h).
With `C#Cc1cccc(Nc2ncnc3cc(OCCOC)c(OCCOC)cc23)c1` the IC50 was 0.05 µM (PANC-1; MTT).
The IC50 of `Cc1ccc2c(Br)cc(Br)c(O)c2n1` is reported as over 100 µM (L02; MTT; 48 h).
With `CC(=O)c1cccc(N=Nc2c(C(=O)O)cc(O)c(O)c2O)c1` the IC50 was 9.2 µM (PANC-1; MTT).
The IC50 of `Cc1cc(Oc2ccc(NC(=O)c3sc(-c4ccccn4)nc3C)cc2F)n2ncnc2n1` is reported as over 50 µM (L02; MTT).
For `CC[C@@H](C)[C@H](N)C(=O)N1Cc2ccccc2C1`, the IC50 was 1.44 µM (OCI-AML2; ATP luminescence; 48 h).
`Oc1ccc(Nc2nc(-c3ccc(Cl)cc3)cs2)cc1` gave an IC50 of 11.7 µM (WM-115; MTS; 72 h).
For `Cc1cnc(-c2ccc(-c3ccc(NC(=O)Nc4c(F)cc(F)cc4F)cc3F)c3c2C(=O)NC3)[nH]1`, the IC50 was 0.0118 µM (OCI-AML-3).
With `Cc1cc(Oc2ccc(NC(=O)c3sc(-c4cccnc4)nc3C)cc2)n2ncnc2n1` the IC50 was over 50 µM (L02; MTT).
For `Cc1c(OCC(F)(F)F)ccnc1COc1ccc(NC(=O)Nc2cc(F)cc(F)c2)cc1`, the IC50 was over 100 µM (L02; MTT; 72 h).
`Cc1cc(Oc2ccc(NC(=O)c3sc(-c4ccccc4)nc3C)cc2)c2nncn2n1` gave an IC50 of over 50 µM (L02; MTT).
With `COc1cc(-c2ncn(/C=C\C(=O)OC(C)C)n2)cc(C(F)(F)F)c1` the IC50 was 0.017 µM (OCI-AML2; 72 h).
For `c1ccc(-c2ccccn2)nc1`, the IC50 was over 50 µM (L02; MTT; 48 h).
With `C=C(C)C(=O)Nc1ccc(-c2c(-c3ccc(Oc4nccc(C)n4)c(F)c3)c3c(N)ncnc3n2C)cc1` the IC50 was over 10 µM (Li-7; ATP luminescence; 96 h).
The IC50 of `COc1c(C)cnc(COc2ccc(NC(=O)Nc3ccc(Cl)c(C(F)(F)F)c3)cc2)c1C` is reported as over 100 µM (L02; MTT; 72 h).
The IC50 of `CO[C@H]1/C=C\C=C(/C)C(=O)NC2=C(c3ccccc3)C(=O)C(NCCN(C)C)=C(C[C@@H](C)C[C@H](OC)[C@H](O)[C@@H](C)/C=C(\C)[C@@H]1OC(N)=O)C2=O` is reported as 8.2 µM (ARPE-19; MTT).
The IC50 of `COc1ccnc(COc2ccc(NC(=O)Nc3cc(F)cc(F)c3)cc2)c1OC` is reported as over 100 µM (L02; MTT; 72 h).
The IC50 of `COc1ccc(C(=O)O[C@@H]2CN3Cc4c(cc5c(c4OC)OCO5)[C@@]24C=C[C@H](OC)C[C@@H]34)cc1OC` is reported as 2.3 µM (PANC-1; WST-1).
For `COc1ccnc(COc2ccc(NC(=O)Nc3ccc(Cl)c(C(F)(F)F)c3)cc2)c1OC`, the IC50 was over 100 µM (L02; MTT; 72 h).
For `N[C@@H](CC(=O)N1CCN(C(c2ccc(F)cc2)c2ccc(F)cc2)CC1)C(=O)N1Cc2ccccc2C1`, the IC50 was 1.41 µM (OCI-AML2; ATP luminescence; 48 h).
